Source: PubChem BioAssay (several laboratories)
An excerpt weighted towards active compounds, which were near 3.4% of everything screened.
IMP-1 inh-1 = inhibitors of Pseudomonas aeruginosa IMP-1 metallo-beta-lactamase; AID 1556; 290,000 compounds, 0.45% hits; inhibition, % at 5.6 µM; purified IMP-1, nitrocefin hydrolysis, epi-absorbance fluorescence;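 active = inhibition above the mean plus 3 SD of all compounds in the same screening run, cut at about 4.5% in these data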;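 note: 0% = IMP-1 with DMSO and 100% = DMSO wells lacking enzyme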
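System: purified recombinant IMP-1 beta-lactamase. Medium: Zinc- and detergent-supplemented HEPES buffer, pH 7.1. Compound: one 5.6 µM dose […]. Schedule: 15 min preincubation plus 25 min reaction at 25 °C. Technique: Epi-absorbance fluorescence, 480 nm excitation, 530 nm emission.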
VIM-2 inh = blocks Pseudomonas aeruginosa VIM-2 metallo-beta-lactamase; purified VIM-2, nitrocefin hydrolysis, epi-absorbance fluorescence; inhibition, % at 5.6 µM; 290,000 compounds, 0.89% hits; AID 1527;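 active = inhibition above the mean of all tested compounds plus 3 SD, cutoff set per screening run, cut at about 7.5% in these data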;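 note: red hydrolysis product quenches plate fluorescence so inhibitors raise well fluorescence; 0% = enzyme with DMSO and 100% = DMSO without enzyme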
CHT inh = human CHT choline transport inhibition; Q9GZV3; B-score at 10 µM; 310,000 compounds, 0.86% hits; CHT-expressing cells, membrane potential dye, choline response; stronger effect = lower value;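 active = B-score over 3 SD under the library average, and starting fluorescence ratio not unusually high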;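 note: choline stimulus applied at its EC90 after an EC20 pre-addition; B-score computed on integrated fluorescence ratio after choline addition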
Target sequence (Q9GZV3 whole entry, looked up): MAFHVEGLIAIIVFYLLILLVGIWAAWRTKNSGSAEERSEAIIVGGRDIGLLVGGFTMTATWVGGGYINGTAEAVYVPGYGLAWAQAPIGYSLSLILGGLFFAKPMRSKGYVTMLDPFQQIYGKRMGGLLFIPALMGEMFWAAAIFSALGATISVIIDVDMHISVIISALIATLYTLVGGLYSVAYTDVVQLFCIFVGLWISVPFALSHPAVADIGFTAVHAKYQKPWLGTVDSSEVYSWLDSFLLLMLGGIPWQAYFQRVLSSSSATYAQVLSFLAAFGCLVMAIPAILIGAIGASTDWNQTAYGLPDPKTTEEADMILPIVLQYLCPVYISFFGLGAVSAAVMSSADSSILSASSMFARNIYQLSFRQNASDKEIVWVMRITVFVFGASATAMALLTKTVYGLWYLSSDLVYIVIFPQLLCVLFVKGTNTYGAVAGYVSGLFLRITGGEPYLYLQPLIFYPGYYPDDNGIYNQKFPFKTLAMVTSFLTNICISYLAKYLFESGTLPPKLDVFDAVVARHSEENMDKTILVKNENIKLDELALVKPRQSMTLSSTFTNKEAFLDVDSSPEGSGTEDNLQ
TMEM16A act = activates or potentiates the mouse TMEM16A chloride channel. Q8BHY3. HEK293 TMEM16A/YFP-H148Q/I152L, iodide quench fluorescence; stronger effect = lower value. B-score at 10 µM. 340,000 compounds, 0.3% hits;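 active = fluorescence-ratio B-score plate-corrected deviation score at least 3 library SD below zero, with starting fluorescence score within 5 deviations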;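 note: channel opened by trigger with iodide after compound preincubation; score built on the fluorescence ratio of max minus min over baseline; more negative score means more quench and so TMEM16A activation or potentiation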
CHT allo act = human CHT allosteric activation | Q9GZV3 | B-score at 10 µM | AID 488977 | 310,000 compounds, 0.49% hits | CHT-expressing cells, membrane potential dye, choline EC20; stronger effect = higher value; LV-AA mutant CHT in HEK293 cells;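 active = initial fluorescence not abnormally high and integrated response B-score, plate-corrected, over 3 SD above library mean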
ANO1 block = mouse TMEM16A channel inhibition, primary screen; 310,000 compounds, 1.2% hits; AID 588511; normalized B-score (activity score, 25-100; higher = stronger inhibition) at 10 µM; HEK293 TMEM16A/YFP iodide influx fluorescence, ionomycin;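 active = ratio plate-corrected score three or more library SD toward inhibition, starting fluorescence score within five deviations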;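 note: score derived from kinetic fluorescence span divided by baseline fluorescence per well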
IMP-1 inh-2 = IMP-1 inhibition, counter-screen for VIM-2 inhibitors; inhibition, % at 5.6 µM; 1,300 tested, under 10 active; shares compounds with VIM-2 inh; purified IMP-1, nitrocefin hydrolysis, epi-absorbance fluorescence; call rule not given here;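 note: 0% = enzyme with vehicle and 100% = vehicle without enzyme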
VIM-2 FRET ctr = counter-screen for VIM-2 inhibitors: epi-absorbance artifacts via FRET | shares compounds with VIM-2 inh | inhibition, % at 5.6 µM | AID 1857 | 1,300 compounds, 23% hits | purified VIM-2, CCF2 FRET substrate hydrolysis;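 active = inhibition above the mean of all tested compounds plus 3 SD, cut at about 19% in these data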;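 note: 0% = VIM-2 plus DMSO and 100% = no enzyme wells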
TEM-1 inh = selectivity counter-screen for VIM-2 inhibitors: E. coli TEM-1 inhibitors. AID 1866. 1,300 compounds, 3% hits. inhibition, % at 5.6 µM. shares compounds with VIM-2 inh. Purified TEM-1, nitrocefin hydrolysis, epi-absorbance fluorescence;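 active = inhibition above that campaign's mean inhibition plus 3 SD, cut at about 0.46% in these data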;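 note: 0% = TEM-1 with DMSO and 100% = TEM-1 with 100 µM potassium clavulanate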
VIM-2 inh conf = confirmation of P. aeruginosa VIM-2 metallo-beta-lactamase inhibitors. purified VIM-2, nitrocefin hydrolysis, epi-absorbance. shares compounds with VIM-2 inh. inhibition, % at 5.6 µM. 1,300 compounds, 96% hits;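 active = inhibition of the VIM-2 beta-lactamase enzyme above about 11% from the earlier first-round screen, limit read from the data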;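 note: 0% = VIM-2 with DMSO and 100% = buffer wells without enzyme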
An asterisk follows results filed as active; i = inactive; nt = no result shown.

SMILES | IMP-1 inh-1 | VIM-2 inh | CHT inh | TMEM16A act | CHT allo act | ANO1 block | IMP-1 inh-2 | VIM-2 FRET ctr | TEM-1 inh | VIM-2 inh conf
CN(CC(=O)Nc1ccccc1Cl)C(=O)COC(=O)C1CCN(c2ccc(C(F)(F)F)cn2)CC1 | nt | nt | i | i | i | i | nt | nt | nt | nt
Cc1oc2ccc(Br)cc2c(=O)c1-c1nn[nH]n1 | -3 | 21* | i | i | i | i | -1 | 41* | 4.2* | 27*
CCCC[n+]1ccn(-c2nc3ccccc3nc2[N-]S(=O)(=O)c2cccs2)c1 | -5 | 19* | i | i | i | i | -3 | 10 | -6 | 21*
OC(COC(c1ccc(F)cc1)c1ccc(F)cc1)CN1CCCC(C(F)(F)F)C1 (stereo unspecified) | -3 | -2 | i | i | i | i | nt | nt | nt | nt
COc1cc2c(cc1OC)/C(=C/C(=O)c1ccc(F)cc1)NCC2 | -2 | 14* | i | i | i | i | -3 | -5 | -6 | 19*
CCOc1ccccc1N1CCN(C(=O)Nc2ccc(Cl)c(Cl)c2)CC1 | -3 | -2 | i | nt | i | i | nt | nt | nt | nt
Cc1cc(N2CCOCC2)n2cc(-c3ccccc3)nc2n1 | 2 | 2 | i | i | i | i | nt | nt | nt | nt
Cc1ccc(-c2nn3c(C)nnc3c3ccccc23)cc1S(=O)(=O)N(C)CCO | -3 | 21* | i | i | i | i | -5 | 1 | -6 | 32*
Cc1ccc2c(c1)CCCN2C(=O)CCc1nc2ccccc2c(=O)[nH]1 | nt | nt | nt | i | nt | nt | nt | nt | nt | nt
CC(=O)NCCn1c(SCC(=O)c2ccccc2)nc2ccccc2c1=O | -2 | 14* | i | i | i | i | -2 | 24* | -4 | 20*
COc1ccc(C(=O)Nc2ccc(S(=O)(=O)Nc3cnc4ccccc4n3)cc2)cc1 | -2 | -1 | i | i | i | i | nt | nt | nt | nt
Cc1nn2c3ccccc3nc2c2ccccc12 | -1 | 13* | i | i | i | i | -3 | -10 | -3 | 27*
CCN(CC)CCNC(=O)c1cn(CC)c2cc(N3CCN(C)CC3)c(F)cc2c1=O | 1 | 12* | i | i | i | i | -2 | 0 | -3 | 27*
CC1CCCN(c2c([N+](=O)[O-])c(=O)oc3ccccc23)C1 (stereo unspecified) | 2 | 2 | i | i | i | i | nt | nt | nt | nt
CSc1nc(Cl)c(Cc2ccc(OC(C)C)cc2)c(N(C)C)n1 | -3 | -2 | i | i | i | i | nt | nt | nt | nt
CC(=C/c1ccccc1)/C=N/n1c(-c2ccncc2)n[nH]c1=S | 1 | 16* | i | i | i | i | -4 | 48* | -9 | 28*
CCOC(=O)N1CCN(S(=O)(=O)c2ccc(C(=O)Nc3sc4c(c3C(=O)OC)CCN(C)C4)cc2)CC1 | -1 | 77* | i | i | i | i | -2 | 4 | -8 | 82*
CN1CCc2cc3c(c4c2[C@H]1[C@H](O)c1ccccc1-4)OCO3 | -2 | 17* | i | i | i | i | -3 | -16 | -4 | 24*
CCOc1ccc(NC(=O)CN(C)C(=O)C2CCN(C(=O)Nc3ccccc3)CC2)cc1OCC | nt | nt | nt | i | nt | nt | nt | nt | nt | nt
O=C(CSc1nnc(NC(=O)C2CC2)s1)NCc1ccccc1Cl | -3 | 29* | i | i | i | i | -3 | 53* | -6 | 35*
CCOC(=O)N=S(N)(=O)c1ccccc1 (stereo unspecified) | -2 | 23* | i | i | i | i | -2 | 51* | -5 | 34*
CCOC(=O)c1c(NC(=O)CSc2nnc(-c3c[nH]c4ccccc34)n2CCOC)sc2c1CCCC2 | 1 | 3 | i | i | i | i | nt | nt | nt | nt
O=C(CSc1nnc(-c2cccs2)n1CC1CCCO1)c1cc2ccccc2o1 (stereo unspecified) | -2 | 14* | i | i | i | i | -4 | 31* | -9 | 17*
O=C(NCCCn1ccnc1)c1nn2c(C(F)(F)F)cc(-c3ccccc3)nc2c1Cl | -3 | 27* | i | i | i | i | -3 | -12 | -4 | 53*
COC(=O)c1c(-c2ccncc2)csc1NC(=O)c1ccoc1C | -1 | 50* | i | i | i | i | -3 | -5 | -5 | 74*
SMILES | IMP-1 inh-1 | VIM-2 inh | CHT inh | TMEM16A act | CHT allo act | ANO1 block | IMP-1 inh-2 | VIM-2 FRET ctr | TEM-1 inh | VIM-2 inh conf
COc1ccc(-c2nn(CCC#N)cc2C(=O)Nc2cccc(C(=O)O)c2)cc1[N+](=O)[O-] | -1 | 1 | i | i | i | i | nt | nt | nt | nt
C[N+]1(CC(=O)NNc2c3ccccc3nc3ccccc23)CCOCC1 | -4 | 21* | i | nt | i | i | -5 | 3 | -10 | 33*
CN1/C(=C\C(=O)c2cccc(S(=O)(=O)N3CCCCC3)c2)C(C)(C)c2ccccc21 | -1 | -2 | i | i | i | i | nt | nt | nt | nt
CCCN(C(=O)COC(=O)c1nc2nc(C)cc(C)n2n1)C1CCS(=O)(=O)C1 (stereo unspecified) | nt | nt | nt | i | nt | nt | nt | nt | nt | nt
O=C1C(=O)N(Cc2cccnc2)C(c2ccccn2)/C1=C(/O)c1ccccc1 (stereo unspecified) | 0 | 44* | i | i | i | i | -4 | 62* | -4 | 50*
CCCc1nn(C)c2c(=O)[nH]c(-c3cc(S(=O)(=O)N4CCN(C)CC4)ccc3OCC)nc12 | -2 | 17* | i | i | i | i | -3 | 4 | -7 | 26*
CC(C)(C)OC(=O)C[C@H]1C/C=C\C[C@H](CC(=O)N[C@H](CO)Cc2ccccc2)C(=O)N[C@@H](Cc2ccccc2)COC1=O | nt | nt | nt | i | nt | nt | nt | nt | nt | nt
O=C1CC(=O)Nc2cc(S(=O)(=O)Nc3cccc(C(F)(F)F)c3)ccc2N1 | 0 | -1 | i | i | i | i | nt | nt | nt | nt
O=C(O)c1[nH]c2ccccc2c1CC(=O)N1CCN(c2ccccc2)CC1 | -1 | 1 | i | i | i | i | nt | nt | nt | nt
COc1ccccc1C(=O)Nc1ccc2c(c1)nc(CN1CCCCC1)n2C | -5 | -5 | i | i | i | i | nt | nt | nt | nt
Nc1nnc(-c2ccc(Cl)cc2Cl)s1 | -1 | 2 | i | i | i | i | nt | nt | nt | nt
CC(C)Oc1cccc(C(=O)NC(=S)Nc2ccc(N3CCN(C)CC3)cc2)c1 | 1 | 56* | i | i | i | i | -3 | -2 | -9 | 70*
